Molecules are shown by their SMILES. Bounds are passed on as bounds.

Data set [1] in a line: Selectivity index, ratio of Ki for human HGPRT to Ki for Plasmodium falciparum HGPRT.
Data set [2] has as its target T1, Hypoxanthine-guanine phosphoribosyltransferase (Homo sapiens, UniProt P00492).
T1 sequence (P00492 whole entry): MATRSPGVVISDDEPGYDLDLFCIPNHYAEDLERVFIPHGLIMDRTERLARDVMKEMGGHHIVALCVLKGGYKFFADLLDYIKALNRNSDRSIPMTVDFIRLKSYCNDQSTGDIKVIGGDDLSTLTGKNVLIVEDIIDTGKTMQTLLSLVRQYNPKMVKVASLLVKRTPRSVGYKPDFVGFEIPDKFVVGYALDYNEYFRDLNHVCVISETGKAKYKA
Kind of data set: Inhibition of human HGPRT using Prib-PP as substrate by Hanes-plot based method.

Data set [3] is described as follows: Inhibition of Plasmodium falciparum HGPRT using xanthine as substrate by Hanes-plot based method. The gist of the method:
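Ki was determined for PfHGXPRT using xanthine as the substrate, under the conditions used for human HGPRT. The reaction was followed spectrophotometrically at 255 nm, with Δε 4670 M⁻¹ cm⁻¹. Km for xanthine was 189 ± 18 μM.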

Data set [4] can be described thus: Cytotoxicity against human HepG2 cells assessed as cell viability at 10 uM. In kind it is cell-based. The settings on record: read-out: Activity. Summed up:
(§1)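 Percent viability of human HepG2 (hepatocellular carcinoma) and CCRF-CEM (T-cell leukemia) cells after exposure to a single fixed prodrug concentration of 10 μM, expressed relative to untreated control cells.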

The subject of data set [5] is Plasmodium falciparum. Description: Antimalarial activity against chloroquine-resistant Plasmodium falciparum W2 in erythrocytes assessed as reduction in 3H-hypoxanthine uptake incubated for 96 hrs and 3H-hypoxanthine added after 48 hrs of compound addition.
For data set [6], the system named is Plasmodium falciparum. Description: Antimalarial activity against Plasmodium falciparum D6 in erythrocytes assessed as reduction in 3H-hypoxanthine uptake incubated for 96 hrs and 3H-hypoxanthine added after 48 hrs of compound addition.
A short description of data set [7]: Cytotoxicity against human CCRF-CEM cells assessed as cell viability at 10 uM. The settings on record: read-out: Activity. The format is cell-based. Summed up:
as §1

For orientation: Ki means the equilibrium dissociation constant of an inhibitor or competing ligand from its target. Higher therefore signals weaker binding. As to `O=c1[nH]cnc2c1ncn2CCS(=O)(=O)CCP(=O)(O)O`, the Ratio Ki in data set [1] was greater than 22. For the same compound, the inhibitory constant (Ki) in data set [2] was greater than 90 µM; in data set [3], 4 µM.
For `O=c1[nH]cnc2c1ncn2CC[S+]([O-])CCP(=O)(O)O` (configuration not stated) the same measures were 4, 4 µM and 1 µM.
For `O=c1[nH]cnc2c1ncn2CCC[S+]([O-])CP(=O)(O)O` (configuration not stated) the same measures were 2.8, 11 µM and 4 µM.
For `Nc1nc2c(ncn2CCSCCP(=O)(O)O)c(=O)[nH]1` the same measures were 4, 0.4 µM and 0.1 µM.
For orientation: IC50 means the concentration needed to halve the response being measured. In the case of `CC(C)OC(=O)[C@H](Cc1ccccc1)NP(=O)(CSCCCn1cnc2c(=O)[nH]c(N)nc21)N[C@@H](Cc1ccccc1)C(=O)OC(C)C`, the viability at 10 µM in data set [4] was found to be 95%; in data set [7], 98%. The IC50 was 5.2 µM in data set [5] and 4 µM in data set [6].
For the compound `Nc1nc2c(ncn2CC[S+]([O-])CCP(=O)(O)O)c(=O)[nH]1` (configuration not stated), the Ratio Ki in data set [1] came out at 0.7. The Ki in data set [2] stood at 0.2 µM; in data set [3] it was 0.3 µM.
For `Nc1nc2c(ncn2CCC[S+]([O-])CP(=O)(O)O)c(=O)[nH]1` (configuration not stated) the same measures were 15, 3 µM and 0.2 µM.
Turning to `CC(C)OC(=O)[C@H](Cc1ccccc1)NP(=O)(CCSCCn1cnc2c(=O)[nH]c(N)nc21)N[C@@H](Cc1ccccc1)C(=O)OC(C)C`, the viability at 10 µM in data set [4] is 83%; in data set [7], 106%. Besides, the results for the IC50 in data set [5] and in data set [6] were 4.4 µM and 5.4 µM, respectively.
`O=c1[nH]cnc2c1ncn2CCSCCP(=O)(O)O`: in data set [1], the Ratio Ki is 25. Further, the Ki in data set [2] turned out to be 5 µM; in data set [3], 0.2 µM.
For `Nc1nc2c(ncn2CCCSCP(=O)(O)O)c(=O)[nH]1` the same measures were 1.3, 1.4 µM and 1.1 µM.
For `O=c1[nH]cnc2c1ncn2CCCS(=O)(=O)CP(=O)(O)O` the same measures were 10, 46 µM and 4.5 µM.
For `O=c1[nH]cnc2c1ncn2CCCSCP(=O)(O)O` the same measures were greater than 26, greater than 80 µM and 3 µM.
In the case of `CC(C)OC(=O)[C@H](Cc1ccccc1)NP(=O)(CCSCCn1cnc2c(=O)[nH]cnc21)N[C@@H](Cc1ccccc1)C(=O)OC(C)C`, the viability at 10 µM in data set [4] was 90%; in data set [7], 100%. Moreover, the IC50 is 5.4 µM in data set [5] and 4.4 µM in data set [6].

Values taken from ChEMBL document CHEMBL4311966, “Sulfide, sulfoxide and sulfone bridged acyclic nucleoside phosphonates as inhibitors of the Plasmodium falciparum and human 6-oxopurine phosphoribosyltransferases: Synthesis and evaluation” (Eur J Med Chem, 2019).
